From PubChem BioAssay
A selection: hits, their analogues and other compounds. The true share with any hit is near 2.3%.
NadD block: NadD (S. aureus) enzyme inhibition | purified NadD enzyme, colorimetric absorbance read-out | 360,000 compounds, 0.78% hits | inhibition, % at 20 µM; in the data active = inhibition above about 26%
STEP inh: blocks human striatal-enriched tyrosine phosphatase; P54829; recombinant STEP, OMFP fluorogenic substrate, fluorescence; inhibition, % at 20 µM; 360,000 compounds, 0.25% hits;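 active = inhibition at 20 µM, scaled per plate between control wells, above about 37%, limit read from the data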;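 note: 0% = DMSO with enzyme and substrate and 100% = substrate only without enzyme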
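Material: STEP (striatal-enriched tyrosine phosphatase) enzyme, cell-free; Compound dosing: 20 µM single dose in 1% DMSO; Technique: fluorescence read at 480 nm ex / 540 nm em; Times: reaction 20 min, ambient temperature; Medium: 50 mM Bis-Tris pH 6.0 with 2.5 mM DTT and 0.005% Tween 20; Also added: OMFP at 25 µM.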
LMPTP block: LMPTP (human) inhibition. P24666. recombinant LMPTP-A, OMFP fluorogenic substrate, fluorescence intensity. inhibition, % at 20 µM. 360,000 compounds, 0.22% hits;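 active = compounds that cut the enzyme signal by at least half of the control window in the single-dose screen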;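 note: plate controls were DMSO wells with enzyme plus substrate for no effect and substrate without enzyme for full effect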
Target sequence (P24666 whole entry, looked up): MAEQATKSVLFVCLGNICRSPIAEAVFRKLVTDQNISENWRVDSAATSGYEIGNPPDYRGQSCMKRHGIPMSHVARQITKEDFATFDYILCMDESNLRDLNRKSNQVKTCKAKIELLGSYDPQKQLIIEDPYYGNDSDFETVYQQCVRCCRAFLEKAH
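Material: LMPTP-A; amount: 0.625 nM enzyme; doses: single 20 µM dose; times: reaction 50 min, room temperature, dark; technique: fluorescence intensity of OMFP turnover product; benchmarks: no-enzyme and uninhibited controls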
SUMO1 PPI mod: alters human SUMO1 binding to SIM partners; P63165; SUMO1 binding to a labelled peptide, TR-FRET, 1 h; inhibition, % at 20 µM; 360,000 compounds, 0.33% hits; AID 602429; in the data active = inhibition above about 37%
Target sequence (P63165 whole entry, looked up): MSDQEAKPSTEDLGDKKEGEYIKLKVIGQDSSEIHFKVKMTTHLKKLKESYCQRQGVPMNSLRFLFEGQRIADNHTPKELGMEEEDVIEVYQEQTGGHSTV
DNMT1 inh: blocks human DNA methyltransferase DNMT1. DNMT1 molecular beacon, Hinp1I cleavage, fluorescence. P26358. inhibition (reported as % activation of signal), % at 10 µM. 360,000 compounds, 0.83% hits; in the data active = inhibition above about 50%
Scp-1 inhibitor: inhibitors of human Scp-1 phosphatase. Recombinant Scp1, phosphopeptide, malachite green phosphate absorbance. inhibition, % at 20 µM. Q9GZU7. 340,000 compounds, 0.88% hits;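 active = inhibition above about 50% at 20 µM, limit read from the data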;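 note: plate controls were DMSO wells with enzyme for no effect and wells lacking enzyme for full effect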
Target sequence (Q9GZU7 76-261 limits assumed): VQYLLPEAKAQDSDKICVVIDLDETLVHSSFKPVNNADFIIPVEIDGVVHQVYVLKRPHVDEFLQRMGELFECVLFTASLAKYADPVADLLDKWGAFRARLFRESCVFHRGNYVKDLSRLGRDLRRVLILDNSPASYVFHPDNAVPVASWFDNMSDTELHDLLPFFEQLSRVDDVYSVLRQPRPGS
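Material: truncated SCP-1 phosphatase (76-261aa) / Buffer or medium: 50 mM Tris acetate pH 5.5, 0.005% Tween-20, 10 mM MgCl2 / Compound dosing: one concentration, 20 µM, with 1.0% DMSO / Incubation: 45 min room-temperature reaction, 5 min colour, 30 min stabiliser / Detection: colorimetric free-phosphate detection, absorbance 630 nm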
An asterisk follows results filed as active; x = not tested or not shown.

SMILES	NadD block	STEP inh	LMPTP block	SUMO1 PPI mod	DNMT1 inh	Scp-1 inhibitor
C[C@@]12C(=O)Nc3ccc(Br)cc3C(=O)N1[C@H]1c3cc(Br)ccc3OC[C@@H]1[C@@H]2c1ccccc1	8.2	-0.1	1.7	-4.0	3.5	-8.1
Cc1ccc(C(=O)Nc2nnc(NC(=S)Nc3ccccc3)s2)cc1	23.4	0.4	0.5	6.0	-12.5	-14.4
CCCNC(=O)c1ccccc1SCc1c(C)noc1C	4.0	-0.2	-1.1	-1.3	1.0	-8.3
COc1ccc(/C=N/OCC(=O)N=Nc2c(O)[nH]c3ccc(Br)cc23)cc1	10.3	3.2	5.2	-9.1	79.2*	-3.2
COc1cccc(/C=N/NC(=O)c2[nH]c(C)c(C(=O)N/N=C/c3cccc(OC)c3O)c2C)c1O	34.8*	4.2	2.4	8.7	-24.8	-14.5
CN(C)/C=C1\C(=O)ON=C1c1ccccc1	-7.1	-4.9	-0.8	-3.7	3.3	-3.1
O=C(CN1CCN(S(=O)(=O)c2ccc(Br)cc2)CC1)c1ccc(O)c(O)c1	-0.2	2.6	59.0*	-6.0	2.5	4.8
O=c1[nH]c(/C=C\c2cccc(O)c2)nc(O)c1[N+](=O)[O-]	-4.0	4.4	-1.2	-3.0	6.5	-3.7
CCC1CCCCN1CCCNC(=O)CCCOc1cc(=O)n(C)c2ccccc12 (centres undefined)	0.4	-1.0	-0.7	1.0	6.3	-5.1
COc1cc(CN2CCNC(=O)C2CC(=O)N2CCCO2)cc(OC)c1 (centres undefined)	1.5	1.7	1.3	-1.9	4.2	-0.8
Cc1nn(C(C)C(=O)NC2C(=O)N3C(C(=O)O)=C(CSc4nnnn4C)CSC23)cc1Cl (centres undefined)	4.3	3.5	-0.4	7.4	10.1	31.5
Cc1cc(Cl)ccc1-c1cc2nc(NCCCN(C)C)n(C)c(=O)c2s1	-4.1	5.1	-3.9	-18.4	2.1	x
CN(C)CCNc1cccc2sc3ccc(O)cc3c(=O)c12	-2.4	1.0	0.9	-36.7	56.1*	x
CC(C)(C)NS(=O)(=O)c1ccc(/C=C/C(=O)O)cc1	-5.5	-0.9	-2.3	0.0	1.0	-5.6
O=C(CN1C(=O)/C(=C2\SC(=S)N(CCS(=O)(=O)O)C2=O)c2ccccc21)Nc1cccc(Br)c1	51.0*	97.9*	82.6*	17.0	13.9	101.3*
Cc1nc2ccc3nc(NC(=O)c4ccco4)sc3c2s1	0.3	3.6	0.3	54.5*	6.3	25.1
Cc1ccc(NC(=O)COc2ccc(S(=O)(=O)N3CCOCC3)cc2)cc1	-5.5	-2.7	-0.3	0.2	0.1	4.7
O=C(N/N=C\c1ccc(-c2ccccc2[N+](=O)[O-])o1)C1COc2ccccc2O1 (centres undefined)	-1.1	-2.4	2.3	-4.7	-14.3	-5.2
COc1cc2c(ccc3cc(OC)c(OC)c(O)c32)cc1O	22.0	53.2*	61.8*	33.9	84.9*	69.0*
O=C(COC(=O)CCC1CCCC1)Nc1nc2c(F)c(F)c(F)cc2s1	3.4	5.9	-1.9	3.2	11.3	-6.7
CCOC(=O)/C=C1\CC(C(=O)OCC)Oc2ccccc21 (centres undefined)	-6.8	-1.8	-1.7	-6.8	4.4	1.3
CC(C)(C)n1nnnc1C(c1cc2ccccc2o1)N1CCOCC1 (centres undefined)	-2.1	x	-1.3	-1.7	x	x
O=c1oc2ccccc2n1CCn1c2ccccc2c2nc3ccccc3nc21	0.2	3.4	73.0*	0.6	62.0*	-8.2
CCc1cccc(NC(=O)C2CCN(c3ncnc4sc(C)c(C)c34)CC2)c1	18.2	0.2	3.2	3.9	-5.0	1.5
CCC(CN(C)C)Oc1cc(NCc2ccccc2)c2ncn(C(C)C)c2c1 (centres undefined)	-4.8	-1.9	4.9	4.5	60.6*	1.6
SMILES	NadD block	STEP inh	LMPTP block	SUMO1 PPI mod	DNMT1 inh	Scp-1 inhibitor
O=C(O)CCCNc1cc(N2CCN(C(=O)c3ccco3)CC2)c2noc3c2c1C(=O)c1ccccc1-3	12.8	45.1*	6.4	53.8*	45.9	78.2*
Cc1ccc(-c2nc(NCCN3CCOCC3)c3ccccc3n2)cc1	-3.7	-2.2	49.8*	3.3	0.4	-8.0
CC(C)(C)N1C(=O)Cc2c1nc(N)c1c(N)nc(N3CCCCC3CO)c(C#N)c21 (centres undefined)	36.6*	11.6	28.0	50.1*	6.2	9.4
Cc1ccc(CCCOC(=O)C[N+]2(C)CCOCC2)cc1	20.4	-4.5	-0.4	2.5	2.0	37.8
CCc1ccc(NC(=O)C(C)OC(=O)c2cccc(S(=O)(=O)N3CCc4ccccc4C3)c2)cc1 (centres undefined)	1.9	1.8	3.1	-2.7	0.2	-15.2
COc1ccc(-n2c(C)cc(/C=C3\SC(=S)NC3=O)c2C)cc1	44.8*	0.0	2.4	-8.7	-1.2	-0.9
CC(=O)c1ccc(NC(=O)c2ccc(NC(=O)c3ccco3)cc2)cc1	7.0	85.8*	72.2*	17.8	32.2	39.5
COc1ccc(/C=N\NC(=O)c2cc(O)c(O)c(O)c2)cc1CN1CCN(c2ccc(F)cc2)CC1	40.7*	4.3	6.7	-0.5	1.4	0.9
CC(/C=C1\N=C(SCc2ccccc2Cl)SC1=O)=C\c1ccccc1	10.4	-2.0	2.0	-0.3	101.4*	-5.0
COc1ccccc1Nc1ccc2c(O)cc(S(=O)(=O)O)cc2c1	21.4	97.1*	84.9*	91.6*	94.5*	81.5*
C/C(=N\Nc1ccc(C(=O)c2c(C)cc3ccccn23)cc1[N+](=O)[O-])c1ccc(O)cc1	35.7*	4.3	8.9	-11.4	-6.7	-4.1
Cc1nn(CCc2nn[nH]n2)c2nc(C(F)(F)F)cc(C(F)(F)F)c12	-5.2	-5.5	1.4	0.8	1.1	-6.9
